Assay outcomes (PubChem)
Compounds with a hit are over-represented: about 2.8% of the library has one in this group of screens.
mABHD4 FP – ABHD4 inhibitors, primary screen, biochemical, fluorescence polarization, mouse; purified mABHD4, FP-Rh probe fluorescence polarization; inhibition, % at 8.92 µM; 0.54% of 370,000 active;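 active = inhibition exceeding the mean over every tested compound plus 3 SD, cut at about 30% in these data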;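 note: 0% = plate median of compound wells and 100% = S159A mutant with DMSO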
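Doses – 8.92 µM, single dose · Material – wild-type mouse ABHD4 protein · Replication – single well per compound (singlicate) · Measure – percent inhibition of probe binding, normalized to plate controls · Schedule – 45 min compound pre-incubation plus 60 min probe step, 25 °C · Detection – fluorescence polarization with parallel and perpendicular emission, 525/598 nm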
HTRA1 inh – HTRA1 serine protease inhibitors, primary screen, biochemical, fluorescence polarization, HTS; Q92743; recombinant HTRA1, FP-rhodamine activity-based probe; inhibition, % at 5.96 µM; 0.5% of 340,000 active; in the data active = inhibition above about 36%;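 note: 0% = enzyme with DMSO and 100% = wells lacking enzyme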
PAFAH1B3 FP inh – PAFAH1B3 enzyme inhibitors, primary screen, biochemical, fluorescence polarization, human. Platelet-activating factor acetylhydrolase IB subunit alpha1 (Homo sapiens), Q15102. recombinant PAFAH1B3, FP-rhodamine probe. inhibition, % at 3.39 µM. 0.28% of 340,000 active. AID 492972, 2010;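 active = inhibition above the screen-wide average of all tested compounds plus 3 SD, cut at about 25% in these data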;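 note: 0% = enzyme with DMSO only and 100% = wells lacking PAFAH1B3 protein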
Target sequence (Q15102 whole entry, looked up): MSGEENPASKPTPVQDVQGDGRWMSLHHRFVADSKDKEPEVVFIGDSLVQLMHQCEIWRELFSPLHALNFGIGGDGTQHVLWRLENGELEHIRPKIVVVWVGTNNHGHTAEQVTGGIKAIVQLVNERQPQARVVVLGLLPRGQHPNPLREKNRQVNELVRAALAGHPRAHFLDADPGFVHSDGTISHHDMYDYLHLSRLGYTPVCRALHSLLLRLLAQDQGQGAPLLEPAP
PAFAH1B2 FP inh – PAFAH1B2 enzyme inhibitors, primary screen, biochemical, fluorescence polarization, human. inhibition, % at 3.39 µM. recombinant PAFAH1B2, FP-rhodamine activity probe. Platelet-activating factor acetylhydrolase IB subunit alpha2 (Homo sapiens), P68402. 1.2% of 340,000 active;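 active = inhibition above the mean of all tested compounds plus 3 SD, cut at about 24% in these data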;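 note: 0% = enzyme with DMSO and 100% = wells lacking PAFAH1B2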
Target sequence (P68402 whole entry, looked up): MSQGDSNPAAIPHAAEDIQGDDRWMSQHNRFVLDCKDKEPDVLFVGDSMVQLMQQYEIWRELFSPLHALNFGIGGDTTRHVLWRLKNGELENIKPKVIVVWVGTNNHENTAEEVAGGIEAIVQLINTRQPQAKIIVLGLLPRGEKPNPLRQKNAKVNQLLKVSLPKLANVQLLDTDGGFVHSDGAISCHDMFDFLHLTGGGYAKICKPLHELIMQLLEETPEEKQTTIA
PAFAH2 inh – PAFAH2 enzyme inhibitors, primary screen, biochemical, fluorescence polarization, human. Platelet-activating factor acetylhydrolase 2, cytoplasmic (Homo sapiens), Q99487. recombinant PAFAH2, FP-rhodamine activity probe. 0.99% of 340,000 active. inhibition, % at 3.39 µM;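 active = inhibition above the mean over all tested compounds plus 3 SD, cut at about 30% in these data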;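 note: inhibitors block probe labeling of enzyme so polarization drops; 0% = enzyme with DMSO and 100% = wells lacking PAFAH2 protein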
pPAFAH FP inh – pPAFAH enzyme inhibitors, primary screen, biochemical, fluorescence polarization, human. Platelet-activating factor acetylhydrolase (Homo sapiens), Q13093. recombinant pPAFAH, FP-rhodamine probe fluorescence polarization. inhibition, % at 3.39 µM. 1.5% of 330,000 active. AID 463082, 2010;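 active = inhibition above the mean inhibition across the screen plus 3 SD, cut at about 25% in these data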;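 note: inhibitors block binding of the rhodamine activity-based probe so polarization drops; 0% = enzyme with DMSO and 100% = wells lacking pPAFAH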
PAFAH2 FP conf – PAFAH2 enzyme inhibitors, confirmation, biochemical, fluorescence polarization, human; recombinant PAFAH2, FP-rhodamine activity probe; 65% of 2,300 active; shares compounds with PAFAH2 inh; AID 493030, 2011; inhibition, % at 3.39 µM;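 active = mean inhibition over three repeats above a set limit taken from the earlier primary screen, cut at about 30% in these data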;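 note: inhibitor blocks binding of rhodamine activity probe so polarization falls; 0% = enzyme with DMSO and 100% = wells lacking PAFAH2 protein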
PAFAH1B3 conf FP – PAFAH1B3 enzyme inhibitors, confirmation, biochemical, fluorescence polarization, human; shares compounds with PAFAH1B3 FP inh; recombinant PAFAH1B3, FP-Rh activity-based probe; inhibition, % at 3.39 µM; 30% of 390 active;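 active = average inhibition over triplicate runs above the hit cutoff set in the earlier primary screen, cut at about 25% in these data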;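 note: 0% = enzyme with DMSO and 100% = wells lacking PAFAH1B3 protein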
* = called active by the depositor; nt = no result given.

SMILES	mABHD4 FP	HTRA1 inh	PAFAH1B3 FP inh	PAFAH1B2 FP inh	PAFAH2 inh	pPAFAH FP inh	others
O=C(O)c1cc2ccccc2n1C1CCN(Cc2ccccc2)CC1	2.8	nt	nt	nt	nt	nt
C[C@H]1CNCCN1c1ccc(N2CC[C@@H](O)C2)c(C#N)c1	3.0	nt	nt	nt	nt	nt
Cc1cc(N2CCNC[C@@H]2C)ccc1N1CC[C@@H](O)C1	19.9	nt	nt	nt	nt	nt
O=C(c1ccc(CNS(=O)(=O)c2ccc(Br)cc2)cc1)N1CCC2(CC1)OCCO2	-5.9	-1.2	5.5	1.8	1.2	9.8
Cc1c(C(c2ccc(Br)cc2)c2c(O)c3ccccc3oc2=O)c(=O)n(-c2ccccc2)n1C (stereo unspecified)	3.2	-2.6	3.3	1.4	2.7	1.2
Cc1ccc2nc(-c3ccc(CN4CCC(n5nnc6ccccc65)CC4)cc3)c(-c3ccccc3)nc2c1	-8.7	nt	nt	nt	nt	nt
CC(C)OC(=O)c1c(N)n(CC2CCCO2)c2nc3ccccc3nc12 (stereo unspecified)	-8.3	1.6	-3.2	-2.2	-3.1	2.1
CSc1ccc(C(c2c(O)c3ccccc3oc2=O)c2c(C)n(C)n(-c3ccccc3)c2=O)cc1 (stereo unspecified)	-0.3	-7.1	10.9	2.8	39.5*	5.7	PAFAH2 FP conf=27.4
COc1cc(O)c2c(c1)/C=C/C[C@H](O)[C@H](O)[C@@H](O)/C=C/C[C@H](C)OC2=O	-1.8	nt	nt	nt	nt	nt
O=C1NC(=O)N(CCC2=CCCCC2)C(=O)/C1=C\c1cccs1	-28.4	-0.9	5.6	9.2	54.7*	3.8	PAFAH2 FP conf=45.8*
CCCCn1c(NS(=O)(=O)c2ccc(C)cc2)c(C(=O)OCC)c2nc3ccccc3nc21	15.3	-48.8	40.1*	6.0	6.9	11.4	PAFAH1B3 conf FP=7.1
COC(=O)c1nc(-c2ccc3c(n2)C(=O)C(N)=C(OC)C3=O)c(N)c(-c2ccc(OC)c(OC)c2O)c1C	19.7	7.6	70.3*	23.5	22.4	12.3	PAFAH1B3 conf FP=66.8*
CC(=O)Nc1ccc(C(c2c(O)c3ccccc3oc2=O)c2c(C)n(C)n(-c3ccccc3)c2=O)cc1 (stereo unspecified)	-3.4	3.0	-1.3	0.3	-3.2	0.9
Cc1c(C(c2ccc(Cl)cc2Cl)c2c(O)c3ccccc3oc2=O)c(=O)n(-c2ccccc2)n1C (stereo unspecified)	-125.7	-0.6	2.9	2.5	39.0*	2.0	PAFAH2 FP conf=33.1*
O=C(NCCN1CCC2(CC1)C(=O)NCN2c1ccccc1)c1ccc(Cl)c(Cl)c1	17.7	nt	nt	nt	nt	nt
O=C(CNS(=O)(=O)c1ccc(Br)s1)N1CCC2(CC1)OCCO2	0.1	-2.4	7.6	10.6	35.7*	6.7	PAFAH2 FP conf=18.1
O=C(NCCN1CCC2(CC1)C(=O)NCN2c1ccccc1)C(c1ccccc1)c1ccccc1	15.6	nt	nt	nt	nt	nt
CC(C)[C@H]1C(=O)N2CCC[C@H]2[C@]2(O)O[C@](NC(=O)[C@@H]3C=C4c5cccc6[nH]cc(c56)C[C@H]4N(C)C3)(C(C)C)C(=O)N12	nt	33.4	31.5*	6.2	-0.9	20.9	PAFAH1B3 conf FP=8.7
CCCNC(=O)c1c(N)n(CC2CCCO2)c2nc3ccccc3nc12 (stereo unspecified)	4.8	-0.8	26.7*	7.8	-1.3	14.1	PAFAH1B3 conf FP=11.9
CN1C[C@H](CO)C=C2c3cccc4[nH]cc(c34)C[C@H]21	22.1	16.3	8.7	3.4	5.3	7.0
OC1CN2CCCC(O)C2C1O (stereo unspecified)	-0.5	nt	nt	nt	nt	nt
